Screening data (PubChem)
esBAF inh: Bmi1 luciferase reporter increase in mESCs, primary screen, esBAF inhibitor project, mouse ES cells, Bmi1 luciferase knock-in, single point; reporter increase, % at 12.5 µM; AID 602393, 2012; 24 h; 100% = twice the neutral-well signal; 350,000 compounds, 2% hits; in the data active = activation above about 40%; inconclusive = no clear call, values can overlap the other calls;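 also: a rise in the Bmi1 reporter signal indicates esBAF inhibition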
Wnt act: Wnt/beta-catenin pathway activators, primary screen, cell-based, plate reader, single point; Wnt/beta-catenin reporter cell assay, activator; activation, % at 9.35 µM; 300,000 compounds, 1.2% hits; AID 743398, 2014; in the data active = activation above about 30%, passing the limit was not always enough; inconclusive = no clear call, values can overlap the other calls
ERAP1 HTS inh: human ERAP1 aminopeptidase inhibitors, primary screen, biochemical, single point, plate reader | Endoplasmic reticulum aminopeptidase 1 (Homo sapiens), Q9NZ08 | recombinant ERAP1, Leu-AMC fluorescence, 60 min | inhibition, % at 10.7 µM | 340,000 compounds, 0.15% hits | AID 652197, 2013;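 active = mean replicate inhibition of at least 30%, or all replicates individually reaching that 30% level; inactive = mean below 30% and not every replicate reaching it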
Target sequence (Q9NZ08 whole entry, looked up): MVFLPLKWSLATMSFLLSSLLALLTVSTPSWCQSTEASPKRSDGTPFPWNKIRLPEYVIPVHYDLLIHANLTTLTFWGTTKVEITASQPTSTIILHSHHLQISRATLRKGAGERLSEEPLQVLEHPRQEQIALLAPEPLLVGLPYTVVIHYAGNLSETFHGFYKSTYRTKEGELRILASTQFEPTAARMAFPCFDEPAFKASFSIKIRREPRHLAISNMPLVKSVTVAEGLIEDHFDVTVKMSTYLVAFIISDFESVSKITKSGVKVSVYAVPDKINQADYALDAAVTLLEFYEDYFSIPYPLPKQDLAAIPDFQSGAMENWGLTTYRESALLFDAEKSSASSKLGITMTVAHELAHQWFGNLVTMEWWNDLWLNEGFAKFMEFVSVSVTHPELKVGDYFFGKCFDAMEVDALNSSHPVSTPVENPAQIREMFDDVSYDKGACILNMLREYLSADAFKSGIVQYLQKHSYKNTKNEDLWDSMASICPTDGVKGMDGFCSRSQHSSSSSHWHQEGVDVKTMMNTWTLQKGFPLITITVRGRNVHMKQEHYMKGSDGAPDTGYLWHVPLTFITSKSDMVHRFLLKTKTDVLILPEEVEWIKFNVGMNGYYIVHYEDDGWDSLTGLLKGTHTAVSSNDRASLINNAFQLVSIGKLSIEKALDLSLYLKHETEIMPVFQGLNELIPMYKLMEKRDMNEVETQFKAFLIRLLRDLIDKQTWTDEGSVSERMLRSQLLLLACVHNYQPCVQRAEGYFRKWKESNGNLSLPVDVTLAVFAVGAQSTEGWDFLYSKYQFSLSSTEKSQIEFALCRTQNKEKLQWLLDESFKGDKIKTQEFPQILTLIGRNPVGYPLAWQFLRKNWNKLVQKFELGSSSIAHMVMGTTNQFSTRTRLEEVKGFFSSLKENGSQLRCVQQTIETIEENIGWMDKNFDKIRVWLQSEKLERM
Cneo AK release: Cryptococcus neoformans cell lysis inducers, primary screen, AK release luminescence, single concentration; 360,000 compounds, 0.2% hits; C. neoformans lysis, adenylate kinase release luminescence, 4 h; normalised: neutral wells 0, clomiphene wells 100; lysis activity, % at 15 µM;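 active = mean lysis activity across replicates of at least 80%, whatever share of replicates individually reach that level; inactive = mean lysis activity below 80%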
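Schedule: static 4 h at 37 °C with compound, 1 h detection; system: C. neoformans cells; benchmarks: Clomiphene as positive control; buffer or medium: fresh YPD medium; measure: luminescence rise reflecting yeast cell lysis; measured by: luminescent adenylate kinase detection reagent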
HIV Env fusion: inhibitors of HIV-1 Env-driven cell-cell fusion, primary screen, HeLa-JRFL effector, CEM21 target cells, luciferase; AID 651610, 2012; inhibition, % at 12.3 µM; 360,000 compounds, 1.1% hits;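 active = mean replicate inhibition score of at least 50 and every replicate individually at or above 50; inconclusive = only one of the two criteria met; inactive = mean below 50 and not all replicates reaching 50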
MITF act: activators of MITF-driven TRPM1 promoter reporter, primary screen, cell-based, SK-MEL-5, luciferase, single point; SK-MEL-5 TRPM1-promoter luciferase, 24 h; % of positive control, neutral wells = 0; activation, % at 12.5 µM; 300,000 compounds, 0.75% hits; AID 588334, 2011;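 active = mean activation of at least 80% with every replicate also reaching 80%; inconclusive = mean reaches 80% but some replicate falls short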
Of the large screens only hits and unclear results are named; the others gave an inactive call; [ ] = another dose, or the depositor's remark. Shown are actives, neighbours in structure and some others; about 3.5% of the full set was active somewhere.

CN(C)CCCNC(=O)[C@@H]1[C@@H](CO)[C@@H]2Cn3c(ccc(C4=CCCCC4)c3=O)[C@H]1N2Cc1cocn1	none (no result: Wnt act, HIV Env fusion, MITF act)
CC(C)(C)c1ccc(C(=O)Nc2sc3c(c2C(=O)O)CCC3)cc1	HIV Env fusion 81 (no result: Cneo AK release)
COc1cc2c3c(c1)C(C)CC(C)(C)N3C(=O)C2=O (stereo unspecified)	HIV Env fusion 59.8
CCN(CC)S(=O)(=O)c1ccc(N2CCCC2)c(NC(=O)Cc2c(F)cccc2Cl)c1	HIV Env fusion 56.7
C[C@@H]1CN([C@H](C)CO)C(=O)c2cc(NC(=O)CCC(F)(F)F)ccc2O[C@H]1CN(C)C(=O)NC1CCCCC1	none (no result: Wnt act, ERAP1 HTS inh, MITF act)
COCC1CCCN(C(=O)c2ccc3nc(Cc4cccc(Cl)c4)oc3c2)C1 (stereo unspecified)	esBAF inh 69.7
COc1ccccc1-c1ccc2n(c1=O)C[C@H]1[C@H](CO)[C@@H](C(=O)NCc3ccccn3)[C@@H]2N1C	none (no result: esBAF inh, Wnt act, Cneo AK release, HIV Env fusion, MITF act)
Clc1ccccc1Nc1nc(-c2cccnc2)cs1	Wnt act 55.3
CCC(=O)c1ccc(OCc2ccc(C(=O)OC)cc2)c(OC)c1	none (no result: Wnt act, ERAP1 HTS inh, HIV Env fusion)
COC(=O)c1ccc(OCCOc2ccccc2)cc1	esBAF inh 45.7 (no result: Wnt act, ERAP1 HTS inh, HIV Env fusion)
C[C@@H]1CCCCO[C@H](CN(C)Cc2ccccc2)[C@H](C)CN([C@H](C)CO)C(=O)c2cc(NC(=O)Nc3ccc(C(F)(F)F)cc3)ccc2O1	HIV Env fusion inconclusive (no result: Wnt act, MITF act)
O=C(CN1CCN(S(=O)(=O)N2CCOCC2)CC1)Nc1ccc(Cl)c(Cl)c1	ERAP1 HTS inh 122.4
CC1=C(C(=O)OCc2ccccc2)C(c2ccccc2)NC(=O)N1 (stereo unspecified)	Cneo AK release 80.3 (no result: MITF act)
C[C@H](CO)N1C[C@H](C)[C@@H](CN(C)S(=O)(=O)c2ccccc2)Oc2ccc(NC(=O)CCCCCC(=O)Nc3ccccc3N)cc2C1=O	none (no result: esBAF inh, Wnt act, Cneo AK release, HIV Env fusion, MITF act)
c1cc(SC2CCCCC2)cc(-c2nc3cnccn3c2NC2CCCCC2)c1	HIV Env fusion 59
CC(C)CC#Cc1cnc2c(c1)C(=O)N([C@@H](C)CO)C[C@@H](C)[C@H](CN(C)C(=O)c1ccc3c(c1)OCO3)O2	none (no result: Wnt act, MITF act)
O=C(OCc1ccccn1)c1ccc(COc2ccc3ccccc3c2)o1	esBAF inh 53.3
C[C@@H]1CCCCO[C@H](CN(C)Cc2ccccc2)[C@@H](C)CN([C@@H](C)CO)C(=O)c2cc(NC(=O)C3CCCCC3)ccc2O1	none (no result: Wnt act, MITF act)
O=C(C[C@H]1CC[C@@H](NC(=O)CCN2CCCCC2)[C@H](CO)O1)NCc1ccc(Cl)c(Cl)c1	none (no result: Wnt act, MITF act)
C(=N\Nc1ccccn1)/c1c[nH]c2ccccc12	none (no result: esBAF inh, MITF act)
COC(=O)C(CC#Cc1ccc2c(c1)[C@]1(C(=O)N2)[C@H](c2ccc(OCCO)cc2)N2[C@H](c3ccccc3)[C@H](c3ccccc3)OC(=O)[C@H]2[C@@H]1C(=O)N1CCCCCCC1)C(=O)OC	none (no result: esBAF inh, Wnt act, MITF act)
COc1ccccc1C(=O)Nc1nc2ccc(S(C)(=O)=O)cc2s1	esBAF inh 49 (no result: Wnt act, ERAP1 HTS inh)
C[C@@H]1CN([C@@H](C)CO)C(=O)c2cc(NC(=O)c3ccccc3)ccc2O[C@@H](C)CCCCO[C@H]1CN(C)Cc1ccc(C(=O)O)cc1	HIV Env fusion 62.4[16.7 µM] (no result: Wnt act, MITF act)
CCOC(=O)c1cc2c(nc1N)CCCC2	none (no result: esBAF inh, ERAP1 HTS inh, Cneo AK release)
Cc1ccc(CN=C2Nc3ccccc3CS2)cc1	none (no result: ERAP1 HTS inh, MITF act)
S=C1NC(c2ccccc2)=NCN1c1ccccc1	esBAF inh 58, Wnt act 42 (no result: ERAP1 HTS inh, MITF act)
O=C(Nc1ccc2ncccc2c1)c1ccccc1Br	esBAF inh 110.1 (no result: Wnt act, ERAP1 HTS inh, HIV Env fusion, MITF act)
O=C(Nc1ccc2c3c(cccc13)CC2)c1ccccc1	esBAF inh 48 (no result: MITF act)
Cc1cc(NC(=O)CN2C(=O)c3ccccc3S2(=O)=O)no1	ERAP1 HTS inh 32
COC(=O)c1ccc(CSc2ccccc2NC(=S)Nc2cccc(SC)c2)o1	esBAF inh 54 (no result: MITF act)
CN(C)c1ccc(C(=O)N2CCN(c3cc(C(F)(F)F)nc4ccccc34)CC2)cc1	Wnt act 54.7
Cc1cc(NC(=O)COc2cccc(C)c2C)no1	none
C[C@@H]1CN([C@@H](C)CO)C(=O)c2cccc(NS(C)(=O)=O)c2O[C@H]1CN(C)Cc1ccc(-c2ccccc2)cc1	none (no result: Wnt act, MITF act)
O=[N+]([O-])c1cccc(N=NNc2cccc([N+](=O)[O-])c2)c1	none (no result: esBAF inh, MITF act)
Cc1ccc(S(=O)(=O)Nc2ccc3c(c2)C(=O)N([C@@H](C)CO)C[C@@H](C)[C@H](CN(C)C(=O)CCCN(C)C)OCCCC[C@@H](C)O3)cc1	none (no result: Wnt act, MITF act)
CCNC(=O)C[C@H]1CC[C@H]2[C@@H](COC[C@@H](O)CN2C(=O)Nc2ccc(C(F)(F)F)cc2)O1	none (no result: Wnt act, MITF act)
Cc1cc(NC(=O)COc2ccc(F)c(Cl)c2)no1	HIV Env fusion 65
COc1ccc(S(=O)(=O)Nc2cccc3c2O[C@@H](CN(C)S(=O)(=O)c2cccs2)[C@H](C)CN([C@H](C)CO)C3=O)cc1	none (no result: Wnt act, MITF act)
CCn1c(-c2ccccc2)csc1=Nc1ccc(O)cc1	Wnt act 66 (no result: esBAF inh, Cneo AK release)
